According to ChEMBL document CHEMBL1142895, “Discovery of a new insecticide lead by optimizing a target-diverse scaffold: tetrazolinone derivatives” (2007):
Activity calls are given as the source filed them. The calls are words filed in the database; no cut-off is given here.

Assays:
[1] = tested on: Triticum aestivum; test: Inhibition of stem growth of Triticum aestivum at 100 mg/L; type: functional
Summary of the method: (§1)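 Seeds of each species were grown in Petri dishes with 10 seeds per dish, at 28 °C, 70–80% RH, 16:8 h light:dark photoperiod and 3000 lx light for 5 days. Root and stem lengths were measured for the 10 seeds and averaged. Each test and its controls were run in three replicates, and the data were given probit analysis.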

[2] = tested on: Triticum aestivum; test: Inhibition of root growth of Triticum aestivum at 100 mg/L; type: functional; summary of the method: as §1
[3] = tested on: Echinochloa crus-galli; test: Inhibition of stem growth of Echinochloa crus-galli at 100 mg/L; type: functional; summary of the method: as §1
[4] = tested on: Echinochloa crus-galli; test: Inhibition of root growth of Echinochloa crus-galli at 100 mg/L; type: functional; summary of the method: as §1
[5] = tested on: Sorghum bicolor; test: Inhibition of stem growth of Sorghum bicolor at 100 mg/L; type: functional; summary of the method: as §1
[6] = tested on: Sorghum bicolor; test: Inhibition of root growth of Sorghum bicolor at 100 mg/L; type: functional; summary of the method: as §1
[7] = tested on: Brassica rapa subsp. oleifera; test: Inhibition of stem growth of Brassica campestris at 100 mg/L; type: functional; summary of the method: as §1
[8] = tested on: Brassica rapa subsp. oleifera; test: Inhibition of root growth of Brassica campestris at 100 mg/L; type: functional; summary of the method: as §1
[9] = tested on: Radish; test: Inhibition of stem growth of Raphanus sativus at 100 mg/L; type: functional; summary of the method: as §1
[10] = tested on: Radish; test: Inhibition of root growth of Raphanus sativus at 100 mg/L; type: functional; summary of the method: as §1
[11] = tested on: Cucumis sativus; test: Inhibition of stem growth of Cucumis sativus at 100 mg/L; type: functional; summary of the method: as §1
[12] = tested on: Cucumis sativus; test: Inhibition of root growth of Cucumis sativus at 100 mg/L; type: functional; summary of the method: as §1
[13] = tested on: Aphis; test: Insecticidal activity against Aphis medicagini at 250 mg/L; type: functional
Summary of the method: (§2)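 Groups of 10 of each species were placed in glass Petri dishes and sprayed with test solution using a Potter sprayer. After air-drying, they were held under normal rearing conditions. Mortality at 72 h was taken from the number and size of live larvae relative to untreated controls.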

[14] = tested on: Triticum aestivum; test: Herbicidal activity against Triticum aestivum at 450 g ai/ha in greenhouse in vivo test; type: functional, organism-based
[15] = tested on: Echinochloa crus-galli; test: Herbicidal activity against Echinochloa crus-galli at 450 g ai/ha in greenhouse in vivo test; type: functional, organism-based
[16] = tested on: Sorghum bicolor; test: Herbicidal activity against Sorghum bicolor at 450 g ai/ha in greenhouse in vivo test; type: functional, organism-based
[17] = tested on: Brassica rapa subsp. oleifera; test: Herbicidal activity against Brassica campestris at 450 g ai/ha in greenhouse in vivo test; type: functional, organism-based
[18] = tested on: Radish; test: Herbicidal activity against Raphanus sativus at 450 g ai/ha in greenhouse in vivo test; type: functional, organism-based
[19] = tested on: Cucumis sativus; test: Herbicidal activity against Cucumis sativus at 450 g ai/ha in greenhouse in vivo test; type: functional, organism-based
[20] = tested on: Tetranychus cinnabarinus; test: Insecticidal activity against Tetranychus cinnabarinus at 250 mg/L; type: functional; summary of the method: as §2

Compound | inhibition at 100 µg/mL [1] [%] | inhibition at 100 µg/mL [2] [%] | inhibition at 100 µg/mL [3] [%] | inhibition at 100 µg/mL [4] [%] | inhibition at 100 µg/mL [5] [%] | inhibition at 100 µg/mL [6] [%] | inhibition at 100 µg/mL [7] [%] | inhibition at 100 µg/mL [8] [%] | inhibition at 100 µg/mL [9] [%] | inhibition at 100 µg/mL [10] [%] | inhibition at 100 µg/mL [11] [%] | inhibition at 100 µg/mL [12] [%] | Activity [13] [%] | Activity [14] | Activity [15] | Activity [16] | Activity [17] | Activity [18] | Activity [19] | Activity [20] [%]
Cc1ccccc1CSc1nnc(Cn2nnn(-c3ccc(Cl)cc3)c2=O)s1 | 60 | 60 | 70 | 60 | 30 | 0 | 30 | 50 | 40 | 40 | 0 | 0 | 0 | inactive | inactive | inactive | inactive | inactive | inactive | 0
CSc1nnc(Cn2nnn(-c3ccc(Cl)cc3)c2=O)s1 | 50 | 60 | 0 | 30 | 40 | 60 | 70 | 0 | 50 | 50 | 60 | 40 | 5.7 | inactive | inactive | inactive | inactive | inactive | inactive | 0
CCCCCCCCSc1nnc(Cn2nnn(-c3ccc(Cl)cc3)c2=O)s1 | 0 | 30 | 0 | 40 | 0 | 50 | 0 | 40 | 0 | 40 | 0 | 30 | 0 | inactive | inactive | inactive | inactive | inactive | inactive | 2.9
CCOC(=O)C(C)Sc1nnc(Cn2nnn(-c3ccc(Cl)cc3)c2=O)o1 (stereo not given) | 0 | 0 | 0 | 0 | 0 | 0 | 60 | 80 | 0 | 0 | 0 | 0 | 8.3 | inactive | inactive | inactive | inactive | inactive | inactive | 0
C=CCSc1nnc(Cn2nnn(-c3ccc(Cl)cc3)c2=O)o1 | 0 | 0 | 0 | 0 | 0 | 0 | 70 | 80 | 60 | 60 | 50 | 60 | 5 | inactive | inactive | inactive | inactive | inactive | inactive | 96.8
CCCCCCSc1nnc(Cn2nnn(-c3ccc(Cl)cc3)c2=O)s1 | 30 | 0 | 0 | 0 | 40 | 60 | 40 | 70 | 30 | 40 | 0 | 0 | 0 | inactive | inactive | inactive | inactive | inactive | inactive | 4.3
O=c1n(Cc2nnc(SCc3cccc(Cl)c3)s2)nnn1-c1ccc(Cl)cc1 | 70 | 60 | 0 | 0 | 50 | 40 | 0 | 0 | 30 | 50 | 40 | 0 | 2.9 | inactive | inactive | inactive | inactive | inactive | inactive | 5.7
CCOC(=O)CSc1nnc(Cn2nnn(-c3ccc(Cl)cc3)c2=O)s1 | 60 | 50 | 0 | 0 | 50 | 30 | 50 | 70 | 60 | 70 | 30 | 50 | 0 | inactive | inactive | inactive | inactive | inactive | inactive | 80
O=c1n(Cc2ccccc2F)nnn1-c1ccc(Cl)cc1 | 0 | 0 | 0 | 0 | 0 | 0 | 0 | 0 | 0 | 0 | 0 | 0 | 5 | inactive | inactive | inactive | inactive | inactive | inactive | 10
CO/C=C\C(C(=O)OC)c1ccccc1CSc1nnc(Cn2nnn(-c3ccc(Cl)cc3)c2=O)s1 (stereo not given) | 40 | 0 | 0 | 30 | 0 | 60 | 30 | 30 | 30 | 60 | 30 | 30 | 2.9 | inactive | inactive | inactive | inactive | inactive | inactive | 0
